For orientation: IC50 means the midpoint of a concentration-inhibition curve.

Data on five compounds can be found in ChEMBL document CHEMBL3632503, “Antiproliferative and antiplasmodial compounds from selected Streptomyces species” (Bioorg Med Chem Lett, 2015).

Assay [1] deals with Plasmodium falciparum. The assay can be described thus: Antiplasmodial activity against Plasmodium falciparum Dd2 assessed as growth inhibition after 72 hrs by SYBR Green I dye based assay. It counts as functional, organism-based. The following applies: Dd2, 72 h. The method in brief: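 Ring-stage parasite cultures at 1% hematocrit and 1% parasitemia, grown 72 h at 37 °C with increasing drug concentrations under 5.05% CO2/4.93% O2/90.2% N2. Viability read by DNA quantitation with SYBR Green I in lysis buffer (0.4 µL dye per mL lysis buffer). IC50 from nonlinear regression curve fitting.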

Assay [2] deals with A2780. The assay can be described thus: Antiproliferative activity against human A2780 cells after […] by Alamar Blue assay. The class given is functional, cell-based. On the technique in general: Resazurin is reduced to fluorescent resorufin, in cell work by metabolically active cells.
The test system of assay [3] is A2058. Description: Antiproliferative activity against human A2058 cells after 96 hrs by CellTitre-Glo luminescent assay. It counts as functional, cell-based. Conditions: A2058, 96 h.
Assay [4] is described as follows: Antiproliferative activity against human H522-T1 cells after 96 hrs by CellTitre-Glo luminescent assay. It counts as functional, cell-based. The following applies: H522-T1, 96 h.
In assay [5] the test system is A2058. The assay can be described thus: Selectivity ratio of IC50 for human A2780 cells to IC50 for human A2058 cells. It counts as functional.

For the compound `Cn1c(=O)/c(=C/c2ccccc2)[nH]c(=O)/c1=C/c1ccccc1`, in assay [1], the IC50 came out at 6570 nM.
Same read-out and setting: the same measure for `C=C1NC(=O)[C@H]([C@H](C)OC)N(C)C1=O`: 50000 nM.
For `CC[C@H]1C[C@@H]2CC[C@@H](O2)[C@@H](C)C(=O)O[C@H](C)C[C@H]2CC[C@H](O2)[C@H](C)C(=O)O[C@@H](CC)C[C@@H]2CC[C@@H](O2)[C@@H](C)C(=O)O[C@H](C)C[C@H]2CC[C@H](O2)[C@H](C)C(=O)O1` [DINACTIN], the figures for the IC50 in assay [2], in assay [3] and in assay [4] were 260 nM, 20 nM and 10 nM, respectively. Moreover, the “Ratio IC50” value in assay [5] was found to be 13.
Taken in the same sequence, the figures for `CC[C@H]1C[C@@H]2CC[C@@H](O2)[C@@H](C)C(=O)O[C@H](C)C[C@H]2CC[C@H](O2)[C@H](C)C(=O)O[C@@H](C)C[C@@H]2CC[C@@H](O2)[C@@H](C)C(=O)O[C@H](C)C[C@H]2CC[C@H](O2)[C@H](C)C(=O)O1` [MONACTIN] were 130 nM, 20 nM, 10 nM and 6.5.
For the compound `C[C@@H]1C[C@H]2CC[C@H](O2)[C@H](C)C(=O)O[C@@H](C)C[C@@H]2CC[C@@H](O2)[C@@H](C)C(=O)O[C@H](C)C[C@H]2CC[C@@H](O2)[C@H](C)C(=O)O[C@@H](C)C[C@@H]2CC[C@@H](O2)[C@@H](C)C(=O)O1` [NONACTIN], the half-maximal inhibitory concentration (IC50) in assay [2] amounted to 160 nM; in assay [3], 260 nM; in assay [4], 190 nM.
